Source: PubChem BioAssay (Johns Hopkins Ion Channel Center)
MrgX1 antag: blocks BAM8-22 activation of human MrgX1 receptor; B-score at 10 µM; Q96LB2; 310,000 tested, 1.3% active; MRGX1-HEK293 calcium flux, Fluo-4, BAM8-22 antagonism; active compounds read low;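 active = calcium-response B-score plate-corrected more than 3 library SD below zero, starting fluorescence within 5 deviations, no agonist response on first addition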;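 also: peak minus trough fluorescence over baseline after final BAM8-22 challenge near maximal dose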
Target sequence (Q96LB2 whole entry, looked up): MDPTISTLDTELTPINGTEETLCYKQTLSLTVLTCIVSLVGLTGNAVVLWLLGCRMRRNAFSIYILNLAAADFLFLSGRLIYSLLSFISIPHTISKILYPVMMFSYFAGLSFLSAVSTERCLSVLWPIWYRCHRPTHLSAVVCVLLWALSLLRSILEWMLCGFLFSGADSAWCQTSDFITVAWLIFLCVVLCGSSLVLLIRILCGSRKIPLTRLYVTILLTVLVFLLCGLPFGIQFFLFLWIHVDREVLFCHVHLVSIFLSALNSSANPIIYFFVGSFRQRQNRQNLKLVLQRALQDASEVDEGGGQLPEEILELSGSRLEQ
RGS4 pot: RGS4 potentiation or activation; HEK293 M3R/inducible RGS4, carbachol calcium flux Fluo4; active compounds read low; 310,000 tested, 0.92% active; B-score at 10 µM; AID 463111;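 active = B-score of the integrated calcium signal more than 4 SD below the library mean, with starting fluorescence not abnormally high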;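 also: negative B-score means reduced calcium response which marks RGS4 activation or potentiation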
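Material: M3R-expressing HEK293 line, RGS4 induced by doxycycline | Schedule: Overnight RGS4 induction, 30 min dye load 37 °C, 20 min compound RT | Measured by: Fluo4 fluorescence kinetic imaging of calcium | Read-out: Integrated calcium ratio converted to B score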
RGS4 block: human RGS4 inhibition; P49798; HEK293 M3R/RGS4 inducible, Fluo-4 calcium flux; active compounds read high; triggered by carbachol at its EC20; B-score at 10 µM; 310,000 tested, 0.45% active;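 active = B-score, a plate-corrected calcium signal, over three deviations above library mean, with baseline fluorescence within five deviations of library mean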;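 also: RGS4 expression induced by doxycycline in cells with stable M3 receptor; B-score is computed from the integrated fluorescence ratio over baseline after carbachol; higher B-score means a larger calcium signal and so more RGS4 inhibition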
Target sequence (P49798 whole entry, looked up): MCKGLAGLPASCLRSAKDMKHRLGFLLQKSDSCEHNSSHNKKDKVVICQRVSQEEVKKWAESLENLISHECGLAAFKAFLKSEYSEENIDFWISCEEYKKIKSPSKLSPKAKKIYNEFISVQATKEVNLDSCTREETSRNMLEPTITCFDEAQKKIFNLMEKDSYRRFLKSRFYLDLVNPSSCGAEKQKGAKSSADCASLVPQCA
MrgX1 agonist: activates human MrgX1 receptor signaling. 310,000 tested, 0.44% active. Q96LB2. MrgX1-HEK293 cells, Fluo-4 calcium fluorescence, agonist mode; active compounds read high. B-score at 10 µM;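 active = calcium response B-score plate-corrected fluorescence ratio at least 3 library SD, with starting fluorescence B-score inside 5 SD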
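System: HEK293 cells stably expressing human MrgX1 receptor; Dosing: test compound in the initial addition of three; Schedule: overnight plating, then 30 min 37 °C plus 30 min room-temperature dye loading; Detection: kinetic calcium dye fluorescence, Fluo-4 NW; Controls: per-plate positive and negative controls for Z′ factor.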
MrgX1 PAM: allosterically activates human MrgX1 receptor signaling. MrgX1-HEK293, Fluo-4 calcium flux, FDSS; active compounds read high. B-score at 10 µM. 310,000 tested, 0.63% active. AID 588675;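 active = plate-corrected calcium response at least 3 library SD above typical, normal starting fluorescence, not activating the receptor alone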;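 also: compound read alongside a low EC10 to EC30 dose of BAM8-22 agonist; peak minus trough fluorescence over baseline measured at the second addition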
RGS4 activ val: confirmation of RGS4 activators. inhibition, % at 10 µM. 1,100 tested, 89% active. shares compounds with RGS4 pot. HEK293 M3R/RGS4 inducible, carbachol calcium flux Fluo4. AID 602282;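 active = inhibition above 3 SD of the buffer control wells, cut at about 41% in these data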;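 also: signal is the integrated peak-minus-minimum Fluo4 fluorescence over baseline ratio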
RGS4 act ctr: activity in cells without induced RGS4 expression; shares compounds with RGS4 pot; HEK293 M3R non-induced RGS4, Fluo4 calcium flux; after carbachol challenge at its EC90; inhibition, % at 10 µM; 1,100 tested, 82% active;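 active = inhibition exceeding 3 SD of buffer-only control wells, cut at about 26% in these data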;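 also: percent drop in integrated peak-minus-baseline over baseline Fluo4 ratio after carbachol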
Starred values were filed as active, the others as inactive; i = inactive; x = no result given. Most compounds without a hit are left out; they make up all but 3.5% or so of the library.

SMILES	MrgX1 antag	RGS4 pot	RGS4 block	MrgX1 agonist	MrgX1 PAM	RGS4 activ val	RGS4 act ctr
O=C(NCc1ccon1)C1CCC(=O)N(CCc2cccc(F)c2)C1 (centres undefined)	x	i	i	x	x	x	x
CC(C)=CCc1c(O)c(CC=C(C)C)c2c(c1O)C(=O)CC(c1ccc(O)cc1)O2 (centres undefined)	i	i	i	i	i	x	x
C[n+]1c2n(c3ccccc31)N=C(c1cc(C(C)(C)C)c(O)c(C(C)(C)C)c1)CS2	-8.6*	-13*	i	i	i	94*	83*
CCOC(=O)Cc1csc(NC(=O)c2csc(C)c2)n1	i	i	i	i	i	x	x
Oc1c(Cl)cc(Cl)cc1/C=N/Nc1ncc(Br)cn1	i	i	i	i	i	x	x
CN(C)CC[C@@H](c1ccc(Cl)cc1)c1ccccn1	i	-13*	i	i	i	57*	0
O=C(c1ccc(F)cc1)N1CCN(c2cc(N3CCCCC3)c(F)cc2[N+](=O)[O-])CC1	i	i	i	i	i	x	x
O=C(CCNC(=O)C1CCN(S(=O)(=O)c2ccccc2)CC1)Nc1cccc(C(F)(F)F)c1	i	i	i	i	i	x	x
O=C(NC(=S)Nc1ccccc1N1CCN(C(=O)c2ccccc2)CC1)c1ccccc1F	i	-8*	i	i	i	68*	0
COc1cccc(Cc2n[nH]c(=S)n2Cc2ccco2)c1	i	-10*	i	i	i	60*	84*
O=S(=O)(NCc1csc(-c2cccs2)n1)c1cccs1	i	-8*	i	i	i	0	0
Cc1ccc(C)c(-c2cc(C(=O)Nc3nccs3)c3ccccc3n2)c1	i	-7.7*	i	i	i	68*	0
O=C(CCNS(=O)(=O)c1cccc2nsnc12)NCc1ccccc1Cl	i	i	i	i	i	x	x
Cc1nn(-c2ccccc2)c2c1cc1c(=O)n(C)c(=O)nc-1n2-c1ccccc1F	i	i	i	i	i	x	x
CC(C)CCN1C(=O)c2cccc3c(N)ccc(c23)C1=O	i	-7.8*	i	i	i	99*	95*
Cc1cc(C)n(-c2ccc(C(=O)Nc3ccc(C)c(S(=O)(=O)N4CCOCC4)c3)cc2)n1	i	-8.1*	i	i	i	89*	57*
CCCCN(C)C(=O)c1cc2c(Cl)nc3ccccc3c2s1	i	-8.7*	i	i	i	59*	45*
COC(=O)C(Nc1ccccc1Cl)(c1cc(C)c(O)c(C)c1)C(F)(F)F (centres undefined)	i	-9.6*	i	i	i	93*	97*
Cc1cccnc1NC(=O)c1ccc2c(c1)NC(=O)C(C)S2 (centres undefined)	i	i	i	i	i	x	x
OCCC1CN(Cc2cnc(N3CCCC3)s2)CCN1C1CCCC1 (centres undefined)	i	-7.9*	i	i	i	70*	27*
Cc1ccccc1Cc1c(C)nc2nc(SCC(=O)NCCCN3CCCCC3)nn2c1C	i	-9.6*	i	i	i	74*	43*
O=C(NCC1CCCO1)/C(=C/c1cn(-c2ccccc2)nc1-c1cccnc1)NC(=O)c1ccccc1 (centres undefined)	i	i	i	i	i	x	x
COCCn1c(SCC(=O)NC2CCCC2)nnc1-c1ccco1	i	i	i	i	i	x	x
Cn1c(=O)c2c(n(Cc3ccccc3)c1=O)NC(=O)C2CC(=O)NCc1cccc(Cl)c1 (centres undefined)	i	i	i	i	i	x	x
O=C1CCSc2ccc(Cl)cc2N1Cc1ccc(Cl)cc1	i	-10*	i	i	i	90*	86*
SMILES	MrgX1 antag	RGS4 pot	RGS4 block	MrgX1 agonist	MrgX1 PAM	RGS4 activ val	RGS4 act ctr
COc1cc(N)c(C(O)c2nccc3cc(OC)c(OC)cc23)cc1OC (centres undefined)	i	i	i	i	i	x	x
COc1ccc(-n2c(SCC(N)=O)nc3sc4c(c3c2=O)CCC4)cc1	i	i	i	i	i	x	x
O=C(CC1CCS(=O)(=O)C1)NC1CCCCC1 (centres undefined)	i	-9.3*	i	i	i	0	0
CN1CCN(C2=Cc3cc(Cl)ccc3Sc3cc(F)ccc32)CC1	i	-8*	i	i	i	92*	91*
Cc1[nH]n(-c2ccccc2)c(=O)c1Sc1ccc(Cl)cc1	i	i	i	i	i	x	x
CC(OC(=O)CC1CC2CCC1C2)C(=O)Nc1cccc(S(=O)(=O)N2CCOCC2)c1 (centres undefined)	i	i	i	i	i	x	x
CC1=CC2=NC(=O)/C(=C\c3ccc(OC(=O)c4ccco4)cc3)C(=N)N2O1	i	i	i	i	i	x	x
COc1ccc(N(CC(=O)NC2CCCC2)C(=O)CCC(=O)Nc2cc(C)on2)cc1OC	i	i	i	i	i	x	x
CCN(C(=O)CCS(=O)(=O)c1ccc2c(c1)oc(=O)n2C)c1ccc(OC)cc1	i	i	i	i	i	x	x
COc1ccc(S(=O)(=O)N2CCOCC2)cc1NC(=O)CSc1nnc2ccccn12	i	i	i	i	i	x	x
COc1ccc(S(=O)(=O)N2CCCCC2)cc1NC(=O)C1COc2ccccc2O1 (centres undefined)	i	-13*	i	i	i	74*	84*
O=C(c1ccccc1)n1c(=O)c(F)cn(COCCBr)c1=O	i	i	i	i	i	x	x
CCOC(=O)CSc1nc(C2CC2)cc(-c2ccc(F)cc2)c1C#N	i	-8.5*	i	i	i	66*	0
C/C(=N\NC(=O)c1ccc(N/N=C(\C)c2ccc(O)cc2)cc1)c1ccc(O)cc1	i	i	i	i	i	x	x
CCCC1=C(C(=O)OCC)C(c2cccnc2)n2nc(C)nc2N1 (centres undefined)	i	i	i	i	i	x	x
Brc1cccc(OCCCN2CCCCCC2)c1	i	-8.5*	i	i	i	76*	84*
O=C(COC(=O)c1ccc(F)c(S(=O)(=O)N2CCOCC2)c1)NCCc1ccccc1	i	i	i	i	i	x	x
O=C(Nc1nc2ccc(S(=O)(=O)N3CCCC3)cc2s1)c1ccco1	i	-7.6*	i	i	i	0	0
CCCN(CC(=O)Nc1ccc(F)c(F)c1F)C(=O)C1=COCCO1	i	i	i	i	i	x	x
COC(=O)c1ccc2c(=O)n(CCCCCC(=O)NCCNC(C)=O)c(=O)[nH]c2c1	i	i	i	i	i	x	x
